Measured values published in ChEMBL document CHEMBL5058577, “EUbOPEN Chemogenomics Library 2 (Multiplex)” (2022).

System: HEK-293T
Assay: Multiplex assay against HEK293T
Type: toxicity, cell-based
Conditions: human
Summary of the method: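 Cells stained live at seeding with Hoechst33342, BioTracker Green Microtubule Cytoskeleton Dye, MitoTracker Red and Annexin V Alexa Fluor 680 were imaged on a CQ1 microscope at 37°C and 5% CO2 after compound addition. Their classification by CellPathfinder machine-learning gating ran from Hoechst high-intensity objects versus normal cells, to healthy, pyknosed or fragmented nuclei among normal cells, to mitotic or apoptotic among pyknosed cells. Tubulin, mitochondrial-mass and membrane-permeability phenotypes are per cents of healthy-nucleus cells.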

[1] = 12 h, 1 µM, compound concentration 1 uM, replicate 1
[2] = 12 h, 1 µM, compound concentration 1 uM, replicate 2
[3] = 12 h, 10 µM, compound concentration 10 uM, replicate 1
[4] = 12 h, 10 µM, compound concentration 10 uM, replicate 2
[5] = 24 h, 1 µM, compound concentration 1 uM, replicate 1
[6] = 24 h, 1 µM, compound concentration 1 uM, replicate 2
[7] = 24 h, 10 µM, compound concentration 10 uM, replicate 1
[8] = 24 h, 10 µM, compound concentration 10 uM, replicate 2
[9] = 48 h, 1 µM, compound concentration 1 uM, replicate 1
[10] = 48 h, 1 µM, compound concentration 1 uM, replicate 2
[11] = 48 h, 10 µM, compound concentration 10 uM, replicate 1
[12] = 48 h, 10 µM, compound concentration 10 uM, replicate 2

For CC(C)C[C@H](CO)Nc1nc(S[C@@H](C)c2ccccc2)nc2nc(N)sc12 [AZD-8797], the “Population Apoptotic (%)” value [1] was 39%, the “Population Fragmented Nuclei (%)” value [1] was 2% and the “Population Healthy Nuclei (%)” value [1] was 81%. For the same molecule, the “Population Hoechst High Intensity Objects (%)” value [1] was 4%, the “Population Membrane Permeable-Phenotype (%)” value [1] was 0% and the “Population Mitochondria Different-Phenotype (%)” value [1] was 44%. The “Population Mitotic Cells (%)” value [1] was 60%, the “Population Normal (%)” value [1] was 95% and the “Population Pyknosed Nuclei (%)” value [1] was 15%. The “Population Tubulin-Different-Phenotype (%)” value [1] was 27%, the “Total Cell Count” value [1] was 326 and the “Population Apoptotic (%)” value [2] was 46%. The “Population Fragmented Nuclei (%)” value [2] was 8%, the “Population Healthy Nuclei (%)” value [2] was 72% and the “Population Hoechst High Intensity Objects (%)” value [2] was 7%. The “Population Mitochondria Different-Phenotype (%)” value [2] was 57%, the “Population Mitotic Cells (%)” value [2] was 53% and the “Population Normal (%)” value [2] was 92%. For the same molecule, the “Population Pyknosed Nuclei (%)” value [2] was 18%, the “Population Tubulin-Different-Phenotype (%)” value [2] was 22% and the “Total Cell Count” value [2] was 356. For the same molecule, the “Population Apoptotic (%)” value [3] was 65%, the “Population Fragmented Nuclei (%)” value [3] was 9% and the “Population Healthy Nuclei (%)” value [3] was 71%. The “Population Hoechst High Intensity Objects (%)” value [3] was 10%, the “Population Membrane Permeable-Phenotype (%)” value [3] was 0% and the “Population Mitochondria Different-Phenotype (%)” value [3] was 70%. The “Population Mitotic Cells (%)” value [3] was 34%, the “Population Normal (%)” value [3] was 89% and the “Population Pyknosed Nuclei (%)” value [3] was 18%. For the same molecule, the “Population Tubulin-Different-Phenotype (%)” value [3] was 56%, the “Total Cell Count” value [3] was 279 and the “Population Apoptotic (%)” value [4] was 67%. The “Population Fragmented Nuclei (%)” value [4] was 6%, the “Population Healthy Nuclei (%)” value [4] was 75% and the “Population Mitochondria Different-Phenotype (%)” value [4] was 75%. The “Population Mitotic Cells (%)” value [4] was 32%, the “Population Tubulin-Different-Phenotype (%)” value [4] was 39% and the “Total Cell Count” value [4] was 345. The “Population Apoptotic (%)” value [5] was 37%, the “Population Fragmented Nuclei (%)” value [5] was 7% and the “Population Healthy Nuclei (%)” value [5] was 76%. For the same molecule, the “Population Hoechst High Intensity Objects (%)” value [5] was 3%, the “Population Membrane Permeable-Phenotype (%)” value [5] was 0% and the “Population Mitochondria Different-Phenotype (%)” value [5] was 25%. The “Population Mitotic Cells (%)” value [5] was 62%, the “Population Normal (%)” value [5] was 97% and the “Population Pyknosed Nuclei (%)” value [5] was 15%. For the same molecule, the “Population Tubulin-Different-Phenotype (%)” value [5] was 16%, the “Total Cell Count” value [5] was 400 and the “Population Apoptotic (%)” value [6] was 45%. The “Population Healthy Nuclei (%)” value [6] was 81%, the “Population Hoechst High Intensity Objects (%)” value [6] was 5% and the “Population Mitochondria Different-Phenotype (%)” value [6] was 42%. For the same molecule, the “Population Mitotic Cells (%)” value [6] was 54%, the “Population Normal (%)” value [6] was 94% and the “Population Pyknosed Nuclei (%)” value [6] was 11%. The “Population Tubulin-Different-Phenotype (%)” value [6] was 14%, the “Total Cell Count” value [6] was 421 and the “Population Apoptotic (%)” value [7] was 54%. For the same molecule, the “Population Fragmented Nuclei (%)” value [7] was 8%, the “Population Healthy Nuclei (%)” value [7] was 73% and the “Population Hoechst High Intensity Objects (%)” value [7] was 9%. The “Population Membrane Permeable-Phenotype (%)” value [7] was 0%, the “Population Mitochondria Different-Phenotype (%)” value [7] was 64% and the “Population Mitotic Cells (%)” value [7] was 45%. For the same molecule, the “Population Normal (%)” value [7] was 90%, the “Population Pyknosed Nuclei (%)” value [7] was 17% and the “Population Tubulin-Different-Phenotype (%)” value [7] was 39%. For the same molecule, the “Total Cell Count” value [7] was 346, the “Population Apoptotic (%)” value [8] was 51% and the “Population Fragmented Nuclei (%)” value [8] was 9%. The “Population Healthy Nuclei (%)” value [8] was 77%, the “Population Hoechst High Intensity Objects (%)” value [8] was 8% and the “Population Mitochondria Different-Phenotype (%)” value [8] was 71%. For the same molecule, the “Population Mitotic Cells (%)” value [8] was 48%, the “Population Normal (%)” value [8] was 91% and the “Population Pyknosed Nuclei (%)” value [8] was 12%. The “Population Tubulin-Different-Phenotype (%)” value [8] was 36%, the “Total Cell Count” value [8] was 393 and the “Population Apoptotic (%)” value [9] was 43%. For the same molecule, the “Population Fragmented Nuclei (%)” value [9] was 15%, the “Population Healthy Nuclei (%)” value [9] was 78% and the “Population Hoechst High Intensity Objects (%)” value [9] was 1%. The “Population Membrane Permeable-Phenotype (%)” value [9] was 0%, the “Population Mitochondria Different-Phenotype (%)” value [9] was 16% and the “Population Mitotic Cells (%)” value [9] was 56%. The “Population Normal (%)” value [9] was 98%, the “Population Pyknosed Nuclei (%)” value [9] was 6% and the “Population Tubulin-Different-Phenotype (%)” value [9] was 10%. For the same molecule, the “Total Cell Count” value [9] was 663, the “Population Apoptotic (%)” value [10] was 24% and the “Population Fragmented Nuclei (%)” value [10] was 12%. For the same molecule, the “Population Healthy Nuclei (%)” value [10] was 79%, the “Population Hoechst High Intensity Objects (%)” value [10] was 3% and the “Population Membrane Permeable-Phenotype (%)” value [10] was 1%. For the same molecule, the “Population Mitochondria Different-Phenotype (%)” value [10] was 24%, the “Population Mitotic Cells (%)” value [10] was 75% and the “Population Normal (%)” value [10] was 96%. For the same molecule, the “Population Pyknosed Nuclei (%)” value [10] was 8%, the “Population Tubulin-Different-Phenotype (%)” value [10] was 13% and the “Total Cell Count” value [10] was 681. For the same molecule, the “Population Apoptotic (%)” value [11] was 60%, the “Population Fragmented Nuclei (%)” value [11] was 16% and the “Population Healthy Nuclei (%)” value [11] was 72%. The “Population Hoechst High Intensity Objects (%)” value [11] was 7%, the “Population Membrane Permeable-Phenotype (%)” value [11] was 0% and the “Population Mitochondria Different-Phenotype (%)” value [11] was 57%. The “Population Mitotic Cells (%)” value [11] was 39%, the “Population Normal (%)” value [11] was 92% and the “Population Pyknosed Nuclei (%)” value [11] was 11%. For the same molecule, the “Population Tubulin-Different-Phenotype (%)” value [11] was 28%, the “Total Cell Count” value [11] was 416 and the “Population Apoptotic (%)” value [12] was 52%. For the same molecule, the “Population Fragmented Nuclei (%)” value [12] was 15%, the “Population Healthy Nuclei (%)” value [12] was 75% and the “Population Hoechst High Intensity Objects (%)” value [12] was 6%. For the same molecule, the “Population Mitochondria Different-Phenotype (%)” value [12] was 52%, the “Population Mitotic Cells (%)” value [12] was 47% and the “Population Normal (%)” value [12] was 93%. The “Population Pyknosed Nuclei (%)” value [12] was 8%, the “Population Tubulin-Different-Phenotype (%)” value [12] was 21% and the “Total Cell Count” value [12] was 530.
